Experimental data taken from ChEMBL document CHEMBL1134319, “Synthesis and antitumor activity of novel C-7 paclitaxel ethers: discovery of BMS-184476” (J Med Chem, 2001).

What was measured:
HCT-116 = assay: Inhibitory activity against human colon tumor cell sensitive to paclitaxel.; type: functional, cell-based
[1] = Inhibition of tubulin polymerization compared paclitaxel.; type: functional
Summary of the method: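 Tubulin polymerization was followed by optical density. The value is the compound concentration giving a change of 0.01 OD/h, expressed as a ratio to the paclitaxel concentration giving the same change.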

M109 [2] = assay: In vivo efficacy against Madison Murine lung carcinoma M109 tumors implanted ip and the drug given ip on days 5 and 8 post implantation.; type: functional, Mus musculus
Summary of the method: (§1)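 M109 tumor was implanted ip and drug given ip on days 5 and 8 after implantation. Read-out was %T/C of the analogue at its maximum tolerated dose, reported against %T/C for paclitaxel at a historically determined efficacious dose, which is not its MTD. %T/C above 125% is counted as active.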

M109 [3] = assay: In vivo efficacy against Madison Murine lung carcinoma M109 tumors implanted sc and the drug given iv every day x 5 beginning 4 days post implantation.; type: functional, Mus musculus
Summary of the method: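 Murine M109 tumor was implanted subcutaneously, a site distal to drug administration. Dosing was iv daily ×5 starting 4 days after implant. Activity was expressed as gross log cell kill (LCK) of the analogue at its maximum tolerated dose, alongside LCK for paclitaxel at a historically determined efficacious dose. An LCK of 1 is counted as active.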

[4] = Ratio of IC50 values of HCT116 MDR resistant cell line to HCT-116 sensitive cell line.; type: functional
Summary of the method: (§2)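 IC50 was measured in the HCT-116/MDR paclitaxel-resistant human colon tumor line and in parental paclitaxel-sensitive HCT-116 cells. The ratio is resistant IC50 divided by sensitive IC50.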

M109 [5] = assay: In vivo efficacy against Madison Murine lung carcinoma M109 tumors implanted ip and the drug given ip on days 5 and 8 post implantation; type: functional, Mus musculus; summary of the method: as §1
[6] = Ratio of IC50 values of HCT116 MDR resistant cell line to HCT-116 sensitive cell line; type: functional; summary of the method: as §2
Mus musculus [7] = organism: Mus musculus; assay: Number of cures/total at optimal dose of 2 units for q2dx5;8 schedule in mice infected with A2780 (ovarian carcinoma) cells; 0/8; type: functional
Mus musculus [8] = organism: Mus musculus; assay: Gross log cell kill activity at optimal dose of 40 units for q2dx5;10 schedule in mice infected with HCT/pk (Colon ca.) cells.; type: functional
Mus musculus [9] = organism: Mus musculus; assay: Number of cures/total at optimal dose of 30 units for q2dx5;26 schedule in mice infected with L2987 (Lung carcinoma) cells; 0/8; type: functional
Mus musculus [10] = organism: Mus musculus; assay: Gross log cell kill activity at optimal dose of 2 units for q2dx5;8 schedule in mice infected with A2780 (ovarian carcinoma) cells.; type: functional
Summary of the method: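 Staged A2780 tumours in mice. Dosing was intravenous, every other day for 5 doses, starting 8 days after implantation. Optimal dose is the one below the excessively toxic dose. Activity is reported as gross log cell kill.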

Mus musculus [11] = organism: Mus musculus; assay: %T/C at optimal dose of 30 units for q2dx5;12 schedule in mice infected with HOC79 (ovarian ca.) cells.
Mus musculus [12] = organism: Mus musculus; assay: Number of cures/total at optimal dose of 30 units for q2dx5;12 schedule in mice infected with HOC79 (ovarian ca.) cells; 0/8; type: functional
Mus musculus [13] = organism: Mus musculus; assay: Gross log cell kill activity at optimal dose of 30 units for q2dx5;26 schedule in mice infected with L2987 (Lung carcinoma) cells; type: functional
Mus musculus [14] = organism: Mus musculus; assay: Number of cures/total at optimal dose of 40 units for q2dx5;10 schedule in mice infected with HCT/pk (Colon ca.) cells; 1/8; type: functional

With `CCOCO[C@H]1C[C@H]2OC[C@@]2(OC(C)=O)C2[C@H](OC(=O)c3ccccc3)[C@]3(O)CC(OC(=O)[C@H](O)[C@@H](NC(=O)c4ccccc4)c4ccccc4)C(C)=C([C@@H](OC(C)=O)C(=O)[C@@]21C)C3(C)C` (some centres not stated) the IC50 (HCT-116) was 2.2 nM, the Ratio [1] was 0.6 and the Efficacy (M109 [2]) was 132.

For `CSCO[C@H]1C[C@H]2OC[C@@]2(OC(C)=O)C2[C@H](OC(=O)c3ccccc3)[C@]3(O)CC(OC(=O)[C@H](O)[C@@H](NC(=O)c4ccccc4)c4ccco4)C(C)=C([C@@H](OC(C)=O)C(=O)[C@@]21C)C3(C)C` (some centres not stated), the Efficacy (M109 [3]) was 1.1, the IC50 (HCT-116) was 0.6 nM and the Ratio [1] was 1. The Efficacy (M109 [2]) was 191.

With `COCO[C@H]1C[C@H]2OC[C@@]2(OC(C)=O)C2[C@H](OC(=O)c3ccccc3)[C@]3(O)CC(OC(=O)[C@H](O)[C@@H](NC(=O)OC(C)(C)C)c4ccccc4)C(C)=C([C@@H](OC(C)=O)C(=O)[C@@]21C)C3(C)C` (some centres not stated) the IC50 (HCT-116) was 1.1 nM, the Ratio [1] was 0.2 and the Efficacy (M109 [2]) was 118. The Ratio [4] was 2.

For `COCCOCO[C@H]1C[C@H]2OC[C@@]2(OC(C)=O)C2[C@H](OC(=O)c3ccccc3)[C@]3(O)CC(OC(=O)[C@H](O)[C@@H](NC(=O)c4ccccc4)c4ccccc4)C(C)=C([C@@H](OC(C)=O)C(=O)[C@@]21C)C3(C)C` (some centres not stated), the IC50 (HCT-116) was 0.9 nM, the Ratio [1] was 1.1 and the Efficacy (M109 [2]) was 132.

Molecule `CCCCOC(=O)N[C@@H](c1ccccc1)[C@@H](O)C(=O)OC1C[C@@]2(O)[C@@H](OC(=O)c3ccccc3)C3[C@](C)(C(=O)[C@H](OC(C)=O)C(=C1C)C2(C)C)[C@@H](OCSC)C[C@H]1OC[C@@]31OC(C)=O` (some centres not stated) has an Efficacy (M109 [3]) of 0.2, an IC50 (HCT-116) of 1.2 nM and a Ratio [1] of 0.6. The Efficacy (M109 [2]) was 177.

`CC(=O)O[C@H]1C(=O)[C@@]2(C)C([C@H](OC(=O)c3ccccc3)[C@]3(O)CC(OC(=O)[C@H](O)[C@@H](NC(=O)c4ccccc4)c4ccccc4)C(C)=C1C3(C)C)[C@]1(OC(C)=O)CO[C@@H]1C[C@@H]2OCOCCO` (some centres not stated) gave an Efficacy (M109 [3]) of 0.9, an IC50 (HCT-116) of 1.1 nM and a Ratio [1] of 1. The Efficacy (M109 [2]) was 238.

In the case of `COCO[C@H]1C[C@H]2OC[C@@]2(OC(C)=O)C2[C@H](OC(=O)c3ccccc3)[C@]3(O)CC(OC(=O)[C@H](O)[C@@H](NC(=O)c4ccccc4)c4ccccc4)C(C)=C([C@@H](OC(C)=O)C(=O)[C@@]21C)C3(C)C` (some centres not stated), the IC50 (HCT-116) is reported as 1.4 nM, the Ratio [1] is reported as 0.5 and the Efficacy (M109 [2]) is reported as 192. It also gave a Ratio [4] of 10.

With `CC(=O)O[C@H]1C(=O)[C@@]2(C)C([C@H](OC(=O)c3ccccc3)[C@]3(O)CC(OC(=O)[C@H](O)[C@@H](NC(=O)OC(C)(C)C)c4ccco4)C(C)=C1C3(C)C)[C@]1(OC(C)=O)CO[C@@H]1C[C@@H]2OCOCCO` (some centres not stated) the IC50 (HCT-116) was 1.7 nM, the Ratio [1] was 0.3 and the Ratio [4] was 4.1.

With `CSCO[C@H]1C[C@H]2OC[C@@]2(OC(C)=O)C2[C@H](OC(=O)c3ccccc3)[C@]3(O)CC(OC(=O)[C@H](O)[C@@H](NC(=O)OC(C)(C)C)c4ccco4)C(C)=C([C@@H](OC(C)=O)C(=O)[C@@]21C)C3(C)C` (some centres not stated) the IC50 (HCT-116) was 1.7 nM, the Ratio [1] was 1.6 and the Efficacy (M109 [2]) was 104. It also gave a Ratio [4] of 1.

`COCO[C@H]1C[C@H]2OC[C@@]2(OC(C)=O)C2[C@H](OC(=O)c3ccccc3)[C@]3(O)CC(OC(=O)[C@H](O)[C@@H](NC(=O)c4ccccc4)c4ccco4)C(C)=C([C@@H](OC(C)=O)C(=O)[C@@]21C)C3(C)C` (some centres not stated) gave an Efficacy (M109 [5]) of 115, an IC50 (HCT-116) of 2.1 nM and a Ratio [1] of 2.3.

In the case of `COCO[C@H]1C[C@H]2OC[C@@]2(OC(C)=O)C2[C@H](OC(=O)c3ccccc3)[C@]3(O)CC(OC(=O)[C@H](O)[C@@H](NC(=O)OC(C)(C)C)c4ccco4)C(C)=C([C@@H](OC(C)=O)C(=O)[C@@]21C)C3(C)C` (some centres not stated), the IC50 (HCT-116) is reported as 1.3 nM, the Ratio [1] is reported as 0.4 and the Efficacy (M109 [2]) is reported as 118. The Ratio [4] was 5.6.

In the case of `COCO[C@H]1C[C@H]2OC[C@@]2(OC(C)=O)C2[C@H](OC(=O)c3ccccc3)[C@]3(O)CC(OC(=O)[C@H](O)[C@@H](NC(=O)OCc4ccccc4)c4ccccc4)C(C)=C([C@@H](OC(C)=O)C(=O)[C@@]21C)C3(C)C` (some centres not stated), the IC50 (HCT-116) is reported as 1.4 nM, the Ratio [1] is reported as 0.6 and the Efficacy (M109 [2]) is reported as 139.

Molecule `CO[C@H]1C[C@H]2OC[C@@]2(OC(C)=O)C2[C@H](OC(=O)c3ccccc3)[C@]3(O)CC(OC(=O)[C@H](O)[C@@H](NC(=O)OC(C)(C)C)c4ccco4)C(C)=C([C@@H](OC(C)=O)C(=O)[C@@]21C)C3(C)C` (some centres not stated) has an Efficacy (M109 [5]) of 121, a Ratio [6] of 1.7 and an IC50 (HCT-116) of 1.3 nM. It also gave a Ratio [1] of 0.4.

With `CSCO[C@H]1C[C@H]2OC[C@@]2(OC(C)=O)C2[C@H](OC(=O)c3ccccc3)[C@]3(O)CC(OC(=O)[C@H](O)[C@H](C=C(C)C)NC(=O)OC(C)(C)C)C(C)=C([C@@H](OC(C)=O)C(=O)[C@@]21C)C3(C)C` (some centres not stated) the IC50 (HCT-116) was 0.7 nM, the Ratio [1] was 1.1 and the Efficacy (M109 [2]) was 109. For the same molecule, the Ratio [4] was 3.3.

Molecule `CC(=O)O[C@H]1C(=O)[C@@]2(C)C([C@H](OC(=O)c3ccccc3)[C@]3(O)CC(OC(=O)[C@H](O)[C@@H](NC(=O)OC(C)C)c4ccco4)C(C)=C1C3(C)C)[C@]1(OC(C)=O)CO[C@@H]1C[C@@H]2OCOCCO` (some centres not stated) has an IC50 (HCT-116) of 0.9 nM, a Ratio [1] of 0.3 and an Efficacy (M109 [2]) of 145.

In the case of `CC(=O)O[C@H]1C(=O)[C@@]2(C)C([C@H](OC(=O)c3ccccc3)[C@]3(O)CC(OC(=O)[C@H](O)[C@@H](NC(=O)OC(C)(C)C)c4ccccc4)C(C)=C1C3(C)C)[C@]1(OC(C)=O)CO[C@@H]1C[C@@H]2OCOCCO` (some centres not stated), the IC50 (HCT-116) is reported as 1.1 nM, the Ratio [1] is reported as 1.6 and the Efficacy (M109 [2]) is reported as 136. The Ratio [4] was 0.7.

In the case of `CSCO[C@H]1C[C@H]2OC[C@@]2(OC(C)=O)C2[C@H](OC(=O)c3ccccc3)[C@]3(O)CC(OC(=O)[C@H](O)[C@@H](NC(=O)OC(C)C)c4ccccc4)C(C)=C([C@@H](OC(C)=O)C(=O)[C@@]21C)C3(C)C` (some centres not stated), the Efficacy (M109 [3]) is reported as 0.5, the IC50 (HCT-116) is reported as 1.7 nM and the Ratio [1] is reported as 1.6. It also gave an Efficacy (M109 [2]) of 191.

In the case of `CC(=O)O[C@H]1C(=O)[C@@]2(C)[C@H]([C@H](OC(=O)c3ccccc3)[C@]3(O)C[C@H](OC(=O)[C@H](O)[C@@H](NC(=O)c4ccccc4)c4ccccc4)C(C)=C1C3(C)C)[C@]1(OC(C)=O)CO[C@@H]1C[C@@H]2O` [PACLITAXEL], the C/T (Mus musculus [7]) is reported as 0, the LCK (Mus musculus [8]) is reported as 2.8 and the C/T (Mus musculus [9]) is reported as 0. The LCK (Mus musculus [10]) was 6.1, the %T/C (Mus musculus [11]) was 273% and the C/T (Mus musculus [12]) was 0. For the same molecule, the Ratio [1] was 1, the LCK (Mus musculus [13]) was 1.3 and the C/T (Mus musculus [14]) was 1. For the same molecule, the Ratio [4] was 200.
